Assay [1] has as its target T1, Cyclin-dependent kinase 2/cyclin E1 (Homo sapiens, UniProt P24941). Briefly: Concentration required for inhibition of cyclin dependant kinase 2-cyclin E was measured by scintillation proximity assay. It is filed as protein-complex assay. The method, boiled down: (§1)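 Kinase activity was read by scintillation proximity assay against cdk5/p25 and cdk2/cyclin E, with the same final ATP concentration in both assays. ATP Km was measured separately for each enzyme. Each IC50 came from a six-point dose–response curve run in triplicate.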
On the technique in general: SPA uses beads or plates that emit light when radiolabelled molecules are held near them.

Assay [2] in a line: Ratio of inhibition of cyclin dependant kinase 2-cyclin E to that of cyclin-dependent kinase 5. The method, boiled down:
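Selectivity is the cdk2/cyclin E IC50 divided by the cdk5/p25 IC50 (k2/k5). Both IC50s came from six-point triplicate dose–response curves in scintillation proximity assays run at the same final ATP concentration.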

Assay [3] concerns the target Cyclin-dependent kinase 5 (Homo sapiens, UniProt Q00535). Briefly: Concentration required for inhibition of cyclin-dependent kinase 5 was measured by scintillation proximity assay. A digest of the protocol:
as §1

Assay [4] concerns the target T1, Cyclin-dependent kinase 2/cyclin E1. The assay is described as follows: Concentration required for 50% inhibition of cyclin dependant kinase 2-cyclin E was measured by scintillation proximity assay. It is filed as protein-complex assay. A digest of the protocol:
as §1

The values that follow come from ChEMBL document CHEMBL1138018, “Discovery and SAR of 2-aminothiazole inhibitors of cyclin-dependent kinase 5/p25 as a potential treatment for Alzheimer's disease” (Bioorg Med Chem Lett, 2004).

By IC50 is commonly meant the point on the concentration scale where inhibition reaches its midpoint. Low readings indicate inhibition by little substance, high ones a need for much substance.

Sequence of Cyclin-dependent kinase 5 (Q00535 whole entry): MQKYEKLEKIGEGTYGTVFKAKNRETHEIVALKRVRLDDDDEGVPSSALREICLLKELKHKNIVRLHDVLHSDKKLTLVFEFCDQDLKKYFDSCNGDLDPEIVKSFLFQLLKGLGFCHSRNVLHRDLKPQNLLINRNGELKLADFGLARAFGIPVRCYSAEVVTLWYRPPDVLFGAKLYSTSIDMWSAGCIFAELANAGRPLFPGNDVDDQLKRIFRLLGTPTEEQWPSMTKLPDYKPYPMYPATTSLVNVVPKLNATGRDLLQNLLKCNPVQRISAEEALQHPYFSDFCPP

Turning to `O=C(Nc1ncc(C2CCC2)s1)Nc1cccc2ccncc12`, the values for the IC50 in assay [1] and in assay [3] were 55 nM and 5 nM, respectively. In assay [2], the Ratio came out at 11.

With `CC(C)c1cnc(NC(=O)c2ccccc2)s1`, the IC50 in assay [4] is 1020 nM; in assay [3], 1150 nM. Moreover, in assay [2], the Ratio worked out at 0.9.

Turning to `O=C(Nc1ncc(C2CCC2)s1)Nc1cccc2cnccc12`, the IC50 in assay [1] was 96 nM; in assay [3], 8 nM. Besides, the Ratio in assay [2] stood at 12.

On to `O=C(Nc1ccccc1)Nc1ncc(C2CCC2)s1`, for which the half-maximal inhibitory concentration (IC50) in assay [1] is 290 nM; in assay [3] it was 183 nM. In addition, the Ratio in assay [2] worked out at 1.6.

In the case of `CC(C)c1cnc(NC(=O)Cc2ccccc2)s1`, the 50% inhibitory concentration (IC50) in assay [4] was found to be 98 nM; in assay [3], 64 nM. Moreover, the Ratio in assay [2] is 1.5.

For the molecule `CC(C)c1cnc(NC(=O)Oc2ccccc2)s1`, the values for the IC50 in assay [4] and in assay [3] were 980 nM and 1600 nM, respectively. Besides, in assay [2], the Ratio came out at 0.6.

In the case of `CCCCCc1cnc(NC(=O)Cc2ccccc2)s1`, the 50% inhibitory concentration (IC50) came to 4120 nM in assay [1] and 3270 nM in assay [3]. In assay [2], the Ratio worked out at 1.2.

Regarding `O=C(Nc1ncc(C2CCC2)s1)Nc1cccc2[nH]nnc12`, the Ratio in assay [2] was determined as 2.6.

Consider `O=C(Nc1ncc(C2CCC2)s1)Nc1cccc2nn[nH]c12`, for which the IC50 in assay [1] came out at 106 nM; in assay [3], 41 nM.

With `O=C(Cn1ccc2ccccc21)Nc1ncc(C2CCC2)s1`, the IC50 was 100 nM in assay [1] and 48 nM in assay [3]. The Ratio in assay [2] is 2.1.

Take `CCc1cnc(NC(=O)Cc2ccccc2)s1`: the figures for the IC50 in assay [4] and in assay [3] were 412 nM and 621 nM, respectively. Besides, in assay [2], the Ratio turned out to be 0.7.

`O=C(Cc1c[nH]c2ccccc12)Nc1ncc(C2CCC2)s1`: the IC50 in assay [1] was found to be 40 nM; in assay [3], 16 nM. The Ratio in assay [2] came to 2.5.

Take `CC(C)c1cnc(NC(=O)C(=O)c2ccccc2)s1`: the figures for the IC50 in assay [4] and in assay [3] were 9770 nM and 4580 nM, respectively. Further, the Ratio in assay [2] was found to be 2.1.

As for `CC(C)C(=O)Nc1ncc(C(C)C)s1`, the half-maximal inhibitory concentration (IC50) came to 318 nM in assay [1] and 321 nM in assay [3]. In assay [2], the Ratio stood at 1.

For `O=C(Nc1ccc2cnccc2c1)Nc1ncc(C2CCC2)s1`, the IC50 in assay [1] is 176 nM; in assay [3] it was 44 nM. Also, the Ratio in assay [2] was determined as 4.

Consider `O=C(Cc1ccccc1)Nc1ncc(Br)s1`, for which the IC50 in assay [1] stood at 480 nM; in assay [3], 900 nM. Also, the Ratio in assay [2] turned out to be 0.5.

`O=C(Nc1ncc(C2CCC2)s1)Nc1cccc2ncccc12`: the 50% inhibitory concentration (IC50) was 43 nM in assay [1] and 13 nM in assay [3]. The Ratio in assay [2] stood at 3.3.

Take `CSc1cnc(NC(=O)Cc2ccccc2)s1`: the values for the half-inhibitory concentration (IC50) in assay [1] and in assay [3] were 105 nM and 91 nM, respectively. Further, the Ratio in assay [2] stood at 1.2.

For the molecule `O=C(Cc1ccccc1)Nc1ncc(C2CCCCC2)s1`, the IC50 came out at 997 nM in assay [1] and 390 nM in assay [3]. Further, the Ratio in assay [2] was determined as 2.6.

As for `Cc1cc2ncn(CC(=O)Nc3ncc(C4CCC4)s3)c2cc1C`, the 50% inhibitory concentration (IC50) is 26 nM in assay [1] and 13 nM in assay [3]. Further, in assay [2], the Ratio was determined as 2.2.

`O=C(Cc1ccccc1)Nc1ncc(C2CCC2)s1`: the concentration for half-maximal inhibition (IC50) in assay [1] worked out at 74 nM; in assay [3], 25 nM. In assay [2], the Ratio was determined as 3.

As to `O=C(Cc1cccc2cnccc12)Nc1ncc(C2CCC2)s1`, the IC50 in assay [1] was found to be 70 nM; in assay [3], 13 nM. The Ratio in assay [2] stood at 5.4.

`O=C(Cc1ccccc1)Nc1ncc(-c2ccccc2)s1`: the concentration for half-maximal inhibition (IC50) in assay [1] is 2000 nM; in assay [3] it was 1570 nM. Also, the Ratio in assay [2] came out at 1.3.

Regarding `O=C(Cc1ccc2[nH]cnc2c1)Nc1ncc(C2CCC2)s1`, the 50% inhibitory concentration (IC50) in assay [1] was 33 nM; in assay [3] it was 7 nM. Further, the Ratio in assay [2] came to 4.7.

On to `CN(C)c1cnc(NC(=O)Cc2ccccc2)s1`, for which the concentration for half-maximal inhibition (IC50) in assay [1] came to 4810 nM; in assay [3] it was 3990 nM. In addition, the Ratio in assay [2] is 1.2.

For the molecule `O=C(Nc1ncc(C2CCC2)s1)Nc1cccc2c[nH]nc12`, the half-inhibitory concentration (IC50) was found to be 650 nM in assay [1] and 190 nM in assay [3]. Further, the Ratio in assay [2] was found to be 3.4.

For `CC(=O)c1cnc(NC(=O)Cc2ccccc2)s1`, the IC50 in assay [1] amounted to 4600 nM; in assay [3], 7670 nM. Further, the Ratio in assay [2] is 0.6.

As to `Cc1nc2ccc(CC(=O)Nc3ncc(C4CCC4)s3)cc2s1`, the half-maximal inhibitory concentration (IC50) in assay [1] is 16 nM; in assay [3] it was 12 nM. Besides, in assay [2], the Ratio is 1.3.

Regarding `CC(C)c1cnc(NC(=O)Nc2ccccc2)s1`, the figures for the half-maximal inhibitory concentration (IC50) in assay [4] and in assay [3] were 265 nM and 102 nM, respectively. In assay [2], the Ratio amounted to 2.6.

In the case of `O=C(Nc1ccc2ncccc2c1)Nc1ncc(C2CCC2)s1`, the IC50 is 167 nM in assay [1] and 44 nM in assay [3]. Besides, in assay [2], the Ratio was found to be 3.8.

With `O=C(Cc1ccc2ncccc2c1)Nc1ncc(C2CCC2)s1`, the IC50 in assay [1] was 26 nM; in assay [3] it was 10 nM. Further, in assay [2], the Ratio is 2.6.

Turning to `O=C(Cc1ccccc1)Nc1ncc(C2CCCC2)s1`, the half-inhibitory concentration (IC50) in assay [1] was determined as 155 nM; in assay [3] it was 64 nM. In assay [2], the Ratio stood at 2.4.

On to `O=C(Cc1ccccc1)Nc1ncc(C2=CCCC2)s1`, for which the IC50 was 6510 nM in assay [1] and 6530 nM in assay [3]. The Ratio in assay [2] came to 1.
